The values that follow come from article PMC5108244 (ACS Infectious Diseases, 2016).

In assay [1] the test system is T. brucei brucei TREU667 strain. The assay is described as follows: Late-stage T. brucei infection model in mice. The settings on record: mice n = 5, orally 25 mg/kg qd for 10 days, monitored 90 days. Format: in vivo. In outline: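 Female Swiss Webster mice (6–8 weeks, n = 5/group) infected ip on day 0 with 1 × 10^4 donor-mouse parasites in IMDM. From day 7, oral dosing for 10 days in DMSO/EtOH/Tween-80/saline: test compound 50 mg/kg bid, benzoxaborole control 25 mg/kg qd, vehicle bid. Diminazene control: single ip dose of 10 mg/kg on day 7. Tail blood checked microscopically at least twice weekly to day 30, then weekly to day 90. Parasitemic mice euthanized.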

Assay [2] has as its system T. brucei rhodesiense STIB900 strain. As to the kind of experiment: Early-stage T. brucei infection model in mice. Type of assay: in vivo. In outline:
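Female Swiss Webster mice (6–8 weeks, n = 4/group) infected ip on day 0 with 1 × 10^4 fresh-culture bloodstream-form parasites diluted in IMDM. Oral dosing twice daily, days 2–5 (eight doses), in 5% DMSO, 7% EtOH, 3% Tween-80 in saline; vehicle group in parallel; benzoxaborole reference as positive control. Parasitemia checked microscopically in tail blood through day 60.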

Take `CC1(C)OB(O)c2cc(NC(=O)c3ccc(F)cc3C(F)(F)F)ccc21` [compound 14, 4-fluoro-N-(1-hydroxy-3,3-dimethyl-2,1-benzoxaborol-6-yl)-2-(trifluoromethyl)benzamide]: the “mice free of infection at the end of the experiment” value in assay [1] was “all survived and were free of infection”. Further, the “cures as of day 60” value is reported as 0/4 in assay [2] (mice n = 4, 1 mg/kg po bid for 4 days); 1/4 in assay [2] (mice n = 4, 5 mg/kg po bid for 4 days); 4/4 in assay [2] (mice n = 4, 10 mg/kg po bid for 4 days).
